Laboratory results reported in ChEMBL document CHEMBL3872205, “Design, synthesis and evaluation of novel potent angiotensin II receptor 1 antagonists” (Eur J Med Chem, 2016).

Tests used:
[1] = MRT (0 to 72 hrs) in Wistar rat brain at 15 mg/kg, po by HPLC analysis; format: ADME, organism-based
Method in brief: (§1)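 Tissue distribution in male Wistar rats given oral 10, 15 or 30 mg/kg; heart, liver, spleen, lung, kidney and brain collected predose and 0.5–72 h post-dose (n = 6 per time). Tissue rinsed in saline, homogenised 0.25 g/1 mL saline, methanol extraction, dried under nitrogen, reconstituted in methanol. Analysis by reverse-phase C18 HPLC, acetonitrile/water 60:40, 1.0 mL/min, ambient temperature.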

[2] = MRT (0 to infinity) in Wistar rat spleen at 15 mg/kg, po by HPLC analysis; format: ADME, organism-based
Method in brief: (§2)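 Male Wistar rats (180 ± 20 g) received a single oral dose of 10, 15 or 30 mg/kg. Tissues were collected at 0, 0.5, 1, 2, 4, 6, 8, 12, 24, 48 and 72 h (n = 6 per point). Samples of 0.25 g were rinsed, then homogenized in saline (0.25 g/1 mL) and centrifuged at 10,000 × g. Supernatant was methanol-extracted, dried under nitrogen at 50 °C and reconstituted in methanol. Analysis was by C18 HPLC (acetonitrile 60% / water 40%, 1.0 mL/min).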

[3] = AUC (0 to infinity) in Wistar rat lung at 30 mg/kg, po by HPLC analysis; format: ADME, organism-based; parameters: dose 30 mg/kg, route oral, time infinity
Method in brief: (§3)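 Wistar rats (180 ± 20 g) were dosed orally at 10, 15 or 30 mg/kg. Heart, liver, spleen, lung, kidney and brain were collected at 0–72 h (n = 6 per point). Tissue was rinsed, blotted and homogenized in saline (0.25 g/1 mL), then spun at 10,000 × g. Supernatant was methanol-extracted, dried under nitrogen at 50 °C, reconstituted in methanol and run on C18 HPLC (acetonitrile 60%/water 40%, 1.0 mL/min).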

[4] = Displacement of 125I-Ang2 from AT1 receptor in SPF Sprague-Dawley rat vascular smooth muscle cell membranes after 150 mins by gamma counting method
Method in brief: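 Primary aortic VSMCs from SPF Sprague-Dawley rats, obtained by explant culture in DMEM/10% FBS and identified by SM α-actin staining; passages 3–6. Whole cells (10^6/well) incubated with 125I-Ang II (diluted to 0.2 nM) and compound at final 10^-12–10^-6 M, 4 °C for 150 min. Washed, lysed in 0.1 M NaOH, γ-counted. IC50 from nonlinear fit of competition curves.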

[5] = MRT (0 to 72 hrs) in Wistar rat Heart at 15 mg/kg, po by HPLC analysis; format: ADME, organism-based; method in brief: as §1
[6] = Tmax in Wistar rat Heart at 30 mg/kg, po by HPLC analysis; format: ADME, organism-based; method in brief: as §2
[7] = MRT (0 to infinity) in Wistar rat Heart at 30 mg/kg, po by HPLC analysis; format: ADME, organism-based; method in brief: as §2
[8] = MRT (0 to 72 hrs) in Wistar rat brain at 30 mg/kg, po by HPLC analysis; format: ADME, organism-based; method in brief: as §1
[9] = AUC (0 to 72 hrs) in Wistar rat liver at 30 mg/kg, po by HPLC analysis; format: ADME, organism-based; parameters: time < 72 hr, dose 30 mg/kg, route oral; method in brief: as §3
[10] = Toxicity in ICR mouse assessed as mortality at 2343.75 mg/kg, ig after 2 weeks; format: organism-based; conditions: in vivo, po
[11] = Cmax in Wistar rat heart at 10 mg/kg, po by HPLC analysis; format: ADME, organism-based; parameters: dose 10 mg/kg, route oral; method in brief: as §1
[12] = AUC (0 to infinity) in Wistar rat kidney at 30 mg/kg, po by HPLC analysis; format: ADME, organism-based; parameters: dose 30 mg/kg, route oral, time infinity; method in brief: as §3
[13] = AUC (0 to 72 hrs) in Wistar rat kidney at 15 mg/kg, po by HPLC analysis; format: ADME, organism-based; parameters: dose 15 mg/kg, time < 72 hr, route oral; method in brief: as §3
[14] = AUC (0 to infinity) in Wistar rat liver at 10 mg/kg, po by HPLC analysis; format: ADME, organism-based; parameters: dose 10 mg/kg, route oral, time infinity; method in brief: as §3
[15] = Tmax in Wistar rat lung at 15 mg/kg, po by HPLC analysis; format: ADME, organism-based; method in brief: as §2
[16] = Half life in Wistar rat liver at 30 mg/kg, po by HPLC analysis; format: ADME, organism-based; method in brief: as §1
[17] = AUC (0 to infinity) in Wistar rat kidney at 10 mg/kg, po by HPLC analysis; format: ADME, organism-based; parameters: dose 10 mg/kg, time infinity, route oral; method in brief: as §3
[18] = Half life in Wistar rat Heart at 15 mg/kg, po by HPLC analysis; format: ADME, organism-based; method in brief: as §1
[19] = AUC (0 to infinity) in Wistar rat lung at 10 mg/kg, po by HPLC analysis; format: ADME, organism-based; parameters: dose 10 mg/kg, time infinity, route oral; method in brief: as §3
[20] = AUC (0 to infinity) in Wistar rat spleen at 30 mg/kg, po by HPLC analysis; format: ADME, organism-based; parameters: dose 30 mg/kg, route oral, time infinity; method in brief: as §3
[21] = AUC (0 to 72 hrs) in Wistar rat spleen at 30 mg/kg, po by HPLC analysis; format: ADME, organism-based; parameters: dose 30 mg/kg, time < 72 hr, route oral; method in brief: as §3
[22] = MRT (0 to 72 hrs) in Wistar rat lung at 15 mg/kg, po by HPLC analysis; format: ADME, organism-based; method in brief: as §2
[23] = MRT (0 to infinity) in Wistar rat brain at 10 mg/kg, po by HPLC analysis; format: ADME, organism-based; method in brief: as §2
[24] = MRT (0 to 72 hrs) in Wistar rat brain at 10 mg/kg, po by HPLC analysis; format: ADME, organism-based; method in brief: as §1
[25] = AUC (0 to infinity) in Wistar rat plasma at 30 mg/kg, po by HPLC analysis; format: ADME, organism-based; parameters: dose 30 mg/kg, route oral, time infinity
Method in brief: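 Male Wistar rats (180 ± 20 g, n = 6 per group) got one oral dose. Heparinized blood was taken by retro-orbital puncture before dosing and at 0.5–72 h. Plasma was spun at 4000 × g, 4 °C, 10 min, spiked with internal standard and protein-precipitated with acetonitrile. Analysis was reverse-phase C18 HPLC (0.02 mol/L KH2PO4 55%/acetonitrile 45%, 1.0 mL/min). Calibration used 0.1–10 µg/mL, peak-height ratio, weighting concentration^-2.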

[26] = MRT (0 to infinity) in Wistar rat lung at 10 mg/kg, po by HPLC analysis; format: ADME, organism-based; method in brief: as §2
[27] = MRT (0 to 72 hrs) in Wistar rat liver at 10 mg/kg, po by HPLC analysis; format: ADME, organism-based; method in brief: as §1
[28] = Tmax in Wistar rat spleen at 10 mg/kg, po by HPLC analysis; format: ADME, organism-based
[29] = Cmax in Wistar rat heart at 30 mg/kg, po by HPLC analysis; format: ADME, organism-based; parameters: dose 30 mg/kg, route oral; method in brief: as §1
[30] = Half life in Wistar rat kidney at 30 mg/kg, po by HPLC analysis; format: ADME, organism-based; method in brief: as §1
[31] = Tmax in Wistar rat brain at 10 mg/kg, po by HPLC analysis; format: ADME, organism-based; method in brief: as §2
[32] = Tmax in Wistar rat liver at 15 mg/kg, po by HPLC analysis; format: ADME, organism-based; method in brief: as §2
[33] = Cmax in Wistar rat liver at 15 mg/kg, po by HPLC analysis; format: ADME, organism-based; parameters: dose 15 mg/kg, route oral; method in brief: as §1
[34] = Half life in Wistar rat plasma at 10 mg/kg, po by HPLC analysis; format: ADME, organism-based
[35] = AUC (0 to infinity) in Wistar rat Heart at 15 mg/kg, po by HPLC analysis; format: ADME, organism-based; parameters: dose 15 mg/kg, time infinity, route oral; method in brief: as §3
[36] = Half life in Wistar rat kidney at 15 mg/kg, po by HPLC analysis; format: ADME, organism-based; method in brief: as §1
[37] = MRT (0 to infinity) in Wistar rat liver at 30 mg/kg, po by HPLC analysis; format: ADME, organism-based; method in brief: as §2

SMILES: CCCCC1=NC2(CCCC2)C(=O)N1Cc1ccc2c(ccn2-c2ccccc2-c2nnn[nH]2)c1
- MRT last [1]: 11.6 h
- MRT inf [2]: 13.1 h
- AUC(0-inf) [3]: 2410 ng·h/mL
- IC50 [4]: 1.26 nM
- Ki [4]: 0.91 nM
- MRT last [5]: 16.9 h
- Tmax [6]: 4.8 h
- MRT inf [7]: 28.1 h
- MRT last [8]: 9.03 h
- AUC(0-t) at 72 h [9]: 14500 ng·h/mL
- mortality at 336 h [10]: 80%
- Cmax [11]: 105 ng/mL
- AUC(0-inf) [12]: 29400 ng·h/mL
- AUC(0-t) at 72 h [13]: 5730 ng·h/mL
- AUC(0-inf) [14]: 3320 ng·h/mL
- Tmax [15]: 1 h
- half-life [16]: 2.12 h
- AUC(0-inf) [17]: 10800 ng·h/mL
- half-life [18]: 15.8 h
- AUC(0-inf) [19]: 745 ng·h/mL
- AUC(0-inf) [20]: 21000 ng·h/mL
- AUC(0-t) at 72 h [21]: 18900 ng·h/mL
- MRT last [22]: 6.64 h
- MRT inf [23]: 8.1 h
- MRT last [24]: 8.1 h
- AUC(0-inf) [25]: 88800 ng·h/mL
- MRT inf [26]: 10.6 h
- MRT last [27]: 4.93 h
- Tmax [28]: 2 h
- Cmax [29]: 401 ng/mL
- half-life [30]: 22.4 h
- Tmax [31]: 6.67 h
- Tmax [32]: 2 h
- Cmax [33]: 1230 ng/mL
- half-life [34]: 9.93 h
- AUC(0-inf) [35]: 6700 ng·h/mL
- half-life [36]: 22.6 h
- MRT inf [37]: 5.49 h
